Measurements reported in ChEMBL document CHEMBL2390952, “Novel triazolo-pyrrolopyridines as inhibitors of Janus kinase 1” (Bioorg Med Chem Lett, 2013).

test system: not listed separately; test: Lipophilicity, log D of the compound at pH 7.2; assay type: physicochemical; conditions: buffer
Summary of the method: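 Log D determined experimentally at pH 7.2.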

Compound | logD
N#CCCO[C@H]1CC[C@H](n2nnc3cnc4[nH]ccc4c32)CC1 | 1.36
CC1(n2nnc3cnc4[nH]ccc4c32)CCN(CCC#N)CC1 | 1.92
c1cc2c(ncc3nnn(C4CCNCC4)c32)[nH]1 | -0.35
c1cncc(CN2CCC(n3nnc4cnc5[nH]ccc5c43)CC2)c1 | 2.03

Next, values leading:

logD | Compound
3.58 | CC(C)(C)OC(=O)N[C@H]1CC[C@H](n2nnc3cnc4[nH]ccc4c32)CC1
3.53 | CC(C)(C)OC(=O)N[C@@H]1CC[C@@H](n2nnc3cnc4[nH]ccc4c32)C1

biological target: T1, Tyrosine-protein kinase JAK1 (Homo sapiens, UniProt P23458); test: Inhibition of JAK1 (unknown origin); conditions: not given
T1 sequence (P23458 whole entry): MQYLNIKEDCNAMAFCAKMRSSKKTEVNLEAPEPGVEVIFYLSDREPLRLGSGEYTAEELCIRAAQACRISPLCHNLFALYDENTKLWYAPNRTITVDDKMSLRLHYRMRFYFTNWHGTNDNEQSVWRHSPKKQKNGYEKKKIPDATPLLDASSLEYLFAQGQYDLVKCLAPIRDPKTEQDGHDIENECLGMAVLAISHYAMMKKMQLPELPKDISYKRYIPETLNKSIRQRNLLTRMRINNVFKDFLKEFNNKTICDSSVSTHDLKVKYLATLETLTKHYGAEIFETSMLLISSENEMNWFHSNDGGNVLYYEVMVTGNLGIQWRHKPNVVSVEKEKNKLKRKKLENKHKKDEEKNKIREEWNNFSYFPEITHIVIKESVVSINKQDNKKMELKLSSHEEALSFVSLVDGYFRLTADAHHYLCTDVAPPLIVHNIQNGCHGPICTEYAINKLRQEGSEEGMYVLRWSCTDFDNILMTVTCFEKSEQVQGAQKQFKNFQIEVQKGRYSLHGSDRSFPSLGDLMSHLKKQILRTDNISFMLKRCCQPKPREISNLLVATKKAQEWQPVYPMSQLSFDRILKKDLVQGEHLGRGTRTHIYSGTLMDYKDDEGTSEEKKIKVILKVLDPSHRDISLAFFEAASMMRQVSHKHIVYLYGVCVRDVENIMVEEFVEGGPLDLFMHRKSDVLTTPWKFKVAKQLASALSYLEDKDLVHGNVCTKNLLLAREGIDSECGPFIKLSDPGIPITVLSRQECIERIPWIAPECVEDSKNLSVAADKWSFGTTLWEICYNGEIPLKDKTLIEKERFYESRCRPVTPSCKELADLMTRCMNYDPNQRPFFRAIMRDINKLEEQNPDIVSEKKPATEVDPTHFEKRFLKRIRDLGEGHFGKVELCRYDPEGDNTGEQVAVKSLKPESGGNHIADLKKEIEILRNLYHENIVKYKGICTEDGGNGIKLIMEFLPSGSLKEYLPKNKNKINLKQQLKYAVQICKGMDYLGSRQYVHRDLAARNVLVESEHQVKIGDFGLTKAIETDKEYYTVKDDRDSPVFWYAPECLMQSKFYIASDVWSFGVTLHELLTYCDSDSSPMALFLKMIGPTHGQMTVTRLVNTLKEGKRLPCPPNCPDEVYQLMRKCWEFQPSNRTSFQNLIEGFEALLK

Compound | Ki
N#CCCO[C@H]1CC[C@H](n2nnc3cnc4[nH]ccc4c32)CC1 | > 3760 nM
CC1(n2nnc3cnc4[nH]ccc4c32)CCN(CCC#N)CC1 | 156 nM
c1cc2c(ncc3nnn(C4CCNCC4)c32)[nH]1 | 210 nM
c1cncc(CN2CCC(n3nnc4cnc5[nH]ccc5c43)CC2)c1 | 16 nM

Continued by falling Ki, values first:

Ki | Compound
120 nM | CC(C)(C)OC(=O)N[C@H]1CC[C@H](n2nnc3cnc4[nH]ccc4c32)CC1
2.4 nM | CC(C)(C)OC(=O)N[C@@H]1CC[C@@H](n2nnc3cnc4[nH]ccc4c32)C1

organism: Homo sapiens; test: Selectivity ratio of Ki for JAK2 (unknown origin) to Ki for JAK1 (unknown origin); conditions: not given
Summary of the method: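 Biochemical JAK enzyme assay giving Ki, reported as the arithmetic mean of at least three separate determinations. Selectivity is taken as JAK2 Ki divided by JAK1 Ki.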

Compound | Ratio Ki
CC1(n2nnc3cnc4[nH]ccc4c32)CCN(CCC#N)CC1 | 3.1
c1cc2c(ncc3nnn(C4CCNCC4)c32)[nH]1 | 3.2
c1cncc(CN2CCC(n3nnc4cnc5[nH]ccc5c43)CC2)c1 | 1.7

Other lines, results leading:

Ratio Ki | Compound
3.3 | CC(C)(C)OC(=O)N[C@H]1CC[C@H](n2nnc3cnc4[nH]ccc4c32)CC1
4.2 | CC(C)(C)OC(=O)N[C@@H]1CC[C@@H](n2nnc3cnc4[nH]ccc4c32)C1

biological target: Tyrosine-protein kinase JAK2 (Homo sapiens, UniProt O60674); test: Inhibition of JAK2 (unknown origin); conditions: not given
Sequence (O60674 whole entry): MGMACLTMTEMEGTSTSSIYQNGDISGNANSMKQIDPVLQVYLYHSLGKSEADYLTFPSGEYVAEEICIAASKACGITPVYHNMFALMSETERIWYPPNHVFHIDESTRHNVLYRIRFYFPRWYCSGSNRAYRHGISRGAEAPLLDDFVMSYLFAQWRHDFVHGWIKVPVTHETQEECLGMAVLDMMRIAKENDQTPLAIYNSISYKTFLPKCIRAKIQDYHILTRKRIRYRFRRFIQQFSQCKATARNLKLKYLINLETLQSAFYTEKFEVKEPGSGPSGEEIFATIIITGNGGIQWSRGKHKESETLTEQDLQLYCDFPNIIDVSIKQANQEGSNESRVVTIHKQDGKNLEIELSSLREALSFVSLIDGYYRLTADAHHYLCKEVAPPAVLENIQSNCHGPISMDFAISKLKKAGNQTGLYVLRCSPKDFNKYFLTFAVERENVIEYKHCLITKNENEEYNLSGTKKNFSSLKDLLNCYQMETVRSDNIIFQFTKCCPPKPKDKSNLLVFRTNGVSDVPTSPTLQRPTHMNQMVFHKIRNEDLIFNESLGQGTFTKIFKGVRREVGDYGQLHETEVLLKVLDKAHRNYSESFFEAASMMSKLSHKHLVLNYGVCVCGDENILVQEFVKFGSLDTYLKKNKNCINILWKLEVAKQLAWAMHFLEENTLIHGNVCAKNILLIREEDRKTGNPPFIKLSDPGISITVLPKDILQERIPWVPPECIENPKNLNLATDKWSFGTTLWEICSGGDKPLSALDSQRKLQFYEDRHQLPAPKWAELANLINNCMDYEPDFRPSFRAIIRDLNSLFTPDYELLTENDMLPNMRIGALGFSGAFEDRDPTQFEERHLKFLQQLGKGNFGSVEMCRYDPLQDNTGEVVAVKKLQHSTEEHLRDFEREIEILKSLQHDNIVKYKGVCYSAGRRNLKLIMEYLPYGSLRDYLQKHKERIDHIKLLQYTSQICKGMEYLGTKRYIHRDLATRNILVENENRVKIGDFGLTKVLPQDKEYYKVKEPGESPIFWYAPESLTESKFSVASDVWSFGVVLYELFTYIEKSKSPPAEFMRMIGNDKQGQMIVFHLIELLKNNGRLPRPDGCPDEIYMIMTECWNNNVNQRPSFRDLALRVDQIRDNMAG

Compound | Ki
CC1(n2nnc3cnc4[nH]ccc4c32)CCN(CCC#N)CC1 | 487 nM
c1cc2c(ncc3nnn(C4CCNCC4)c32)[nH]1 | 669 nM
c1cncc(CN2CCC(n3nnc4cnc5[nH]ccc5c43)CC2)c1 | 28 nM

More lines, now with the values ahead:

Ki | Compound
401 nM | CC(C)(C)OC(=O)N[C@H]1CC[C@H](n2nnc3cnc4[nH]ccc4c32)CC1
10 nM | CC(C)(C)OC(=O)N[C@@H]1CC[C@@H](n2nnc3cnc4[nH]ccc4c32)C1

biological target: T1, Tyrosine-protein kinase JAK1; test: Inhibition of JAK1-mediated STAT3 phosphorylation in IL6-induced human TF1 cells; assay type: cell-based, TF-1; conditions: not given

EC50 | Compound
127 nM | CC(C)(C)OC(=O)N[C@@H]1CC[C@@H](n2nnc3cnc4[nH]ccc4c32)C1
414 nM | c1cncc(CN2CCC(n3nnc4cnc5[nH]ccc5c43)CC2)c1

test system: not listed separately; test: Half life in human liver microsomes; assay type: ADME, Microsome; conditions: not given
Summary of the method: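 Half-life measured by incubation with in vitro preparations of human liver microsomes.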

Compound | half-life
N#CCCO[C@H]1CC[C@H](n2nnc3cnc4[nH]ccc4c32)CC1 | 5.8 h
CC1(n2nnc3cnc4[nH]ccc4c32)CCN(CCC#N)CC1 | 4.8 h
c1cncc(CN2CCC(n3nnc4cnc5[nH]ccc5c43)CC2)c1 | 0.7 h

Second part, the compound after the results:

half-life | Compound
1 h | CC(C)(C)OC(=O)N[C@H]1CC[C@H](n2nnc3cnc4[nH]ccc4c32)CC1
0.9 h | CC(C)(C)OC(=O)N[C@@H]1CC[C@@H](n2nnc3cnc4[nH]ccc4c32)C1

test system: TF-1; test: Selectivity ratio of EC50 for JAK2-mediated STAT5 phosphorylation in EPO-induced human TF1 cells to EC50 for JAK1-mediated STAT3 phosphorylation in IL6-induced human TF1 cells; assay type: cell-based; conditions: not given

Compound | Ratio EC50
CC(C)(C)OC(=O)N[C@@H]1CC[C@@H](n2nnc3cnc4[nH]ccc4c32)C1 | 4.3
c1cncc(CN2CCC(n3nnc4cnc5[nH]ccc5c43)CC2)c1 | 2.7
